Measurements from ChEMBL document CHEMBL1158500, “Synthesis and biological evaluation of new potential inhibitors of N-acylethanolamine hydrolyzing acid amidase” (Bioorg Med Chem Lett, 2010).
Activity calls are given as the source filed them. The calls are words filed in the database; no cut-off is given here.

Tests used:
[1] = biological target: T1, N-acylethanolamine-hydrolyzing acid amidase (Homo sapiens) (UniProt Q02083); test: Inhibition of human recombinant NAAA expressed in human HEK293 cells assessed as conversion of [1,2-14C]palmitoylethanolamine to [1,2-14C]ethanolamine at 50 uM by liquid scintillation counting; assay type: cell-based
T1 sequence (whole entry): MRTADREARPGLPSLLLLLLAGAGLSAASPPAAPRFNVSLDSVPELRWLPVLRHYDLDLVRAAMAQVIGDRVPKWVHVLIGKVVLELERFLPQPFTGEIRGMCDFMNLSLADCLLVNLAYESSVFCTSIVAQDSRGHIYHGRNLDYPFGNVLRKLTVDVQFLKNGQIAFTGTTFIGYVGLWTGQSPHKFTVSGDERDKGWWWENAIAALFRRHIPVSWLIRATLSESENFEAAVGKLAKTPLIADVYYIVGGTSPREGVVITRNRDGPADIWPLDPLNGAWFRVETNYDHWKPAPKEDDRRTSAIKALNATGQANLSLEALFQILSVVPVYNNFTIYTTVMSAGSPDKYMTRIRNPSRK

[2] = biological target: T2, N-acylethanolamine-hydrolyzing acid amidase (Homo sapiens, UniProt Q02083); test: Inhibition of NAAA
T2 sequence (Q02083 whole entry): T1 sequence (whole entry)

[3] = biological target: Cannabinoid receptor 1 (Homo sapiens) (UniProt P21554); test: Displacement of [3H]CP-55940 from human recombinant CB1 receptor expressed in HEK293 cells up to 50 uM after 90 mins; assay type: cell-based
[4] = biological target: T3, Fatty-acid amide hydrolase 1 (Homo sapiens) (UniProt O00519); test: Inhibition of FAAH up to 50 uM
T3 sequence (whole entry): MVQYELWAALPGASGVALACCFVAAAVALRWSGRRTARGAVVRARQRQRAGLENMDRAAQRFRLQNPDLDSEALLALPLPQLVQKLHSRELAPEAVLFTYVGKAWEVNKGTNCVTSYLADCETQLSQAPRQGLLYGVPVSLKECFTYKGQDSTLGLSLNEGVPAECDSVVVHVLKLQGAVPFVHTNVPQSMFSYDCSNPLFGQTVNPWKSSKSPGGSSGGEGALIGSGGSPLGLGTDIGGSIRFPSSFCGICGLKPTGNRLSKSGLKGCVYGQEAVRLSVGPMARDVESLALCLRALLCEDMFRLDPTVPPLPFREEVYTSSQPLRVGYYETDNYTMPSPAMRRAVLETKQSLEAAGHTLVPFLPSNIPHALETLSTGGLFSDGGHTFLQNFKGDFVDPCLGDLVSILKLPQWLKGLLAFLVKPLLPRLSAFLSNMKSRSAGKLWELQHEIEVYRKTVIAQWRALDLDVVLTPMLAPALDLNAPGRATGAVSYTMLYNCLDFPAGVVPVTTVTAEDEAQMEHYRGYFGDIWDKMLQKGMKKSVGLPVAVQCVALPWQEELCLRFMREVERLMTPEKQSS

[5] = biological target: T2, N-acylethanolamine-hydrolyzing acid amidase; test: Inhibition of human recombinant NAAA expressed in human HEK293 cells assessed as conversion of [1,2-14C]palmitoylethanolamine to [1,2-14C]ethanolamine by liquid scintillation counting
[6] = biological target: T3, Fatty-acid amide hydrolase 1 (Homo sapiens); test: Inhibition of FAAH in human intact HEK293 assessed as anandamide level by LC-APCI-MS analysis; assay type: cell-based
Procedure, shortened: (§1)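 Intact HEK-NAAA cells (HEK-293 stably overexpressing human NAAA) were treated. Cellular PEA, AEA, OEA and 2-arachidonoylglycerol were quantified by isotope-dilution liquid chromatography–mass spectrometry and expressed as pmol/mg lipid.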

[7] = biological target: Cannabinoid receptor 1 (Homo sapiens) (UniProt P21554); test: Inhibition of CB1 receptor in intact human HEK293 cells assessed as 2-arachidonoylglycerol level by LC-APCI-MS analysis; assay type: cell-based; procedure, shortened: as §1
[8] = biological target: T1, N-acylethanolamine-hydrolyzing acid amidase (Homo sapiens); test: Competitive inhibition of human recombinant NAAA expressed in human HEK293 cells assessed as conversion of [1,2-14C]palmitoylethanolamine to [1,2-14C]ethanolamine by Lineweaver-Burke plot analysis; assay type: cell-based
[9] = biological target: Cannabinoid receptor 2 (Homo sapiens) (UniProt P34972); test: Displacement of [3H]CP-55940 from human recombinant CB2 receptor expressed in HEK293 cells up to 50 uM after 90 mins; assay type: cell-based
[10] = biological target: Peroxisome proliferator-activated receptor (Homo sapiens) (UniProt P37231+Q07869+Q03181); test: Inhibition of PPAR in intact human HEK293 cells assessed as N-oleoylethanolamine level by LC-APCI-MS analysis; assay type: cell-based; procedure, shortened: as §1
[11] = biological target: T1, N-acylethanolamine-hydrolyzing acid amidase (Homo sapiens); test: Inhibition of NAAH in human intact HEK293 assessed as N-palmitoylethanolamine level by LC-APCI-MS analysis; assay type: cell-based; procedure, shortened: as §1
[12] = biological target: Transient receptor potential cation channel subfamily V member 1 (Homo sapiens) (UniProt Q8NER1); test: Inhibition of human TRPV1 expressed in HEK293 cells up to 50 uM; assay type: cell-based

| Compound | inhibition [1] | also measured |
| --- | --- | --- |
| CCCCCCCCCCCCCCCC(=O)OC1CCC1 | 41% |  |
| CCCCCCCCCCCCCCCCC(=O)OC1CCCCC1 | inactive |  |
| CCCCCCCCCCCCCCCCOC(=O)NC1CCCCC1 | inactive |  |
| CCCCCCCCCCCCCCCCC(=O)OC1CCC1 | inactive |  |
| CCCCCCCCCCCCCCC(=O)OC1CCCC1 | 25% |  |
| CCCCCCCCCCCCCCCC(=O)NC1CCN(Cc2ccccc2)CC1 | inactive |  |
| CCCCCCCCCCCCCCCCOC(=O)C1CCCC1 | 17% |  |
| CCCCCCCCCCCCCCCC(=O)Nc1ccc(OC)cc1 | inactive |  |
| CCCCCCCCCCCCCCCNC(=O)CCO |  | IC50 [2]: 32 µM |
| CCCCCCCCCCCCCCCCOC(=O)CC [HEXADECYLPROPIONATE] |  | IC50 [2]: 54 µM |
| CCCCCCCCCCCCCCCC(=O)OC1CCCC1 [CYCLOPENTYL PALMITATE] | 85% | Activity [3]: inactive; Activity [4]: inactive; IC50 [5]: 10 µM; Activity [6]: inactive; Activity [7]: inactive; Activity [8]: Active; Activity [9]: inactive; Activity [10]: inactive; Activity [11]: Active; Activity [12]: inactive |
| CCCCCCCCCCCCCCCC(=O)OC1CCCCC1 | 18% |  |
| CCCCCCCCCCCCCCCC(=O)NN1CCN(c2cc(C)ccc2C)CC1 | inactive |  |
| CCCCCCCCCCCCCCCC(=O)NCCc1ccc(OC)cc1 | inactive |  |
| CCCCCCCCCCCCCCCC(=O)NN1CCN(c2ccc(F)cc2)CC1 | inactive |  |
| CCCCCCCCCCCCCCCCOC(=O)c1ccc(OC)cc1 | inactive |  |

| Compound | inhibition [1] | also measured |
| --- | --- | --- |
| CCCCCCCCCCCCCCC(=O)OC1CCC1 | 29% |  |
| CCCCCCCCCCCCCCCCNC(=O)C1CCCC1 | 8% |  |
| CCCCCCCCCCCCCCCCNC(=O)c1ccc([N+](=O)[O-])cc1 | 4% |  |
| CCCCCCCCCCCCCCCCNC(=O)c1ccc(OC)cc1 | inactive |  |
| CCCCCCCCCCCCCCCCC(=O)OC1CCCC1 | inactive |  |
| CCCCCCCCCCCCCCCC(=O)NN1CCN(c2ccc(Cl)cc2)CC1 | inactive |  |
| CCCCCCCCCCCCCCCNC(=O)C1CCCCC1 [CYCLOHEXANECARBOXYLIC ACID PENTADECYLAMIDE] |  | IC50 [5]: 17 µM |
| CCCCCCCCCCCCCCCCOC(=O)Nc1ccc(OC)cc1 | inactive |  |
| CCCCCCCCCCCCCCC(=O)OC1CCCCC1 | 28% |  |
| CCCCCCCCCCCCCCCC(=O)Oc1ccc(OC)cc1 | inactive |  |
| CCCCCCCCCCCCCCCC(=O)Nc1ccc([N+](=O)[O-])cc1 | 15% |  |
| CCCCCCCCCCCCCCCC(=O)NCCc1cc(OC)cc(OC)c1 | inactive |  |
| CCCCCCCCCCCCCCCCOC(=O)c1ccc([N+](=O)[O-])cc1 | 26% |  |
| CCCCCCCCCCCCCCCC(=O)NN1CCN(c2ccc(C)c(C)c2)CC1 | inactive |  |
| CCCCCCCCCCCCCCCNC(=O)c1ccccc1 |  | IC50 [2]: 8.3 µM |
